Source: PubChem BioAssay (The Scripps Research Institute Molecular Screening Center)
An excerpt weighted towards active compounds, which were near 3.4% of everything screened.
M1 PAM: potentiates human M1 receptor response to acetylcholine; CHO-K1 hM1, Fluo-8 calcium fluorescence, ACh EC20; 0% = ACh EC20, 100% = maximal ACh; activation, % at 3 µM; actives 0.088% (n = 360,000); AID 588819; in the data active means activation above about 19%, passing the limit was not always enough
Target sequence (P11229 whole entry, looked up): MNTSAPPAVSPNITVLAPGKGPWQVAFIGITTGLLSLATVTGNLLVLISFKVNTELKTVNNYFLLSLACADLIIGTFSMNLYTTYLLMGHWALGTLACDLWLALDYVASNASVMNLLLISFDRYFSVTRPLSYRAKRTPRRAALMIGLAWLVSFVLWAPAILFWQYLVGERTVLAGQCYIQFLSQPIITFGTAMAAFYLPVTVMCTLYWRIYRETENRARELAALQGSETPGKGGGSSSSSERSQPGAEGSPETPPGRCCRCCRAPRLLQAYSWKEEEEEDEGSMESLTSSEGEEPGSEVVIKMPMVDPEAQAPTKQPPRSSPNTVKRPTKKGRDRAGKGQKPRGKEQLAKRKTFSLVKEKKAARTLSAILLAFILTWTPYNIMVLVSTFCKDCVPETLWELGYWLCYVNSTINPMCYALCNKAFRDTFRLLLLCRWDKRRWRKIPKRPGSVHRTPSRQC
TAAR1 antagonist: human TAAR1 antagonism; Q96RJ0; CHO RD-HGA16 TAAR1, Fluo-8 calcium fluorescence, antagonist; inhibition, % at 3 µM; actives 1.5% (n = 360,000);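 active means inhibition above a per-plate cutoff, the mean inhibition of test compounds on that plate plus 3 SD, cut at about 49% in these data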;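 further: 0% = DMSO plus EC80 beta-PEA response and 100% = DMSO alone without agonist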
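Material: CHO RD-HGA16 cells bearing hTAAR1; compound dosing: one-point dosing, 3 µM nominal final; schedule: dye loading 75 min at 37 °C, then 30 min room temperature; measured by: calcium fluorescence with Fluo-8; control set: vehicle and agonist controls; replication: n of 1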
CHRM1 agonist: human M1 muscarinic receptor agonism. AID 588814. activation, % at 3 µM. actives 0.33% (n = 360,000). P11229. CHO-K1 hM1, Fluo-8 calcium fluorescence, agonist mode; 0% DMSO, 100% acetylcholine EC100;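 active means activation above the run's mean compound activation plus 3 SD, cut at about 16% in these data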;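 further: peak over basal fluorescence ratio within a 140 s kinetic read after compound addition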
TAAR1 agonist: human TAAR1 agonism; CHO RD-HGA16 TAAR1, Fluo-8 calcium fluorescence; vehicle wells 0%, saturating PEA agonist 100%; activation, % at 3 µM; actives 0.99% (n = 360,000); AID 624467; Q96RJ0;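 active means activation above the mean activation of all test compounds in the run plus 3 SD, cut at about 38% in these data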
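System: CHO-derived RD-HGA16 cells with stable Gα16 and human TAAR1. Times: 17-24 h plating, Fluo-8 75 min 37 °C, 30 min RT. Measured by: calcium-sensitive Fluo-8 signal, excitation 470-495, emission 515-575 nm. Read-out basis: % activation relative to PEA EC100 response. Control set: DMSO and PEA EC100. Repeats: no replicates (n 1).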
CHRM1 antagonist: blocks human M1 muscarinic receptor | AID 588852 | actives 1.3% (n = 360,000) | CHO-K1 hM1, Fluo-8 calcium fluorescence, ACh EC80 antagonist | P11229 | inhibition, % at 3 µM;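 active means percent inhibition above its own plate's cutoff, namely the mean of that plate's compound wells plus 3 SD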;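 further: peak over basal fluorescence ratio during 140 s after agonist addition; 0% = ACh EC80 plus DMSO and 100% = DMSO alone without agonist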
TAAR1 nonsel count: counter-screen for TAAR1 antagonists: nonselective antagonists. counterscreen cell line, calcium fluorescence, antagonist mode. actives 77% (n = 2,400). inhibition, % at 3 µM. shares compounds with TAAR1 antagonist; in the data active means inhibition above about 22%;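 further: CHO-Ga16 host cells stimulated with ATP at an EC80 level; 0% = agonist EC80 plus vehicle and 100% = vehicle without agonist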
TAAR1 antag conf: human TAAR1 antagonism, confirmed; shares compounds with TAAR1 antagonist; TAAR1-expressing cells, fluorescence antagonist read-out; inhibition, % at 3 µM; actives 40% (n = 2,400); AID 651785; in the data active means inhibition above about 49%;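 further: CHO-Ga16 host cells challenged with agonist PEA near its EC80; 0% = agonist at EC80 plus vehicle and 100% = vehicle with no agonist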
Ga16 ag counter: nonselective Ga16 agonist in TAAR1 antagonist counter-screen; shares compounds with TAAR1 antagonist; Ga16-expressing cells, calcium fluorescence, agonist counterscreen; activation, % at 3 µM; actives 18% (n = 2,400); in the data active means activation above about 12%;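 further: 0% = vehicle wells and 100% = saturating stimulus response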
TAAR1 ag count: counter-screen for human TAAR1 antagonists: TAAR1 agonists. hTAAR1 cell line, fluorescence activation, agonist mode. actives 2% (n = 2,400). activation, % at 3 µM. shares compounds with TAAR1 antagonist; in the data active means activation above about 37%;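 further: CHO cells stably expressing TAAR1 with calcium dye readout; 0% = DMSO vehicle and 100% = full agonist response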
An asterisk follows results filed as active; / = no result given.

SMILES	M1 PAM	TAAR1 antagonist	CHRM1 agonist	TAAR1 agonist	CHRM1 antagonist	TAAR1 nonsel count	TAAR1 antag conf	Ga16 ag counter	TAAR1 ag count
NC(=O)c1nsc(C(=O)N(Cc2ccco2)C(C(=O)NCc2ccc(F)cc2)c2ccc(O)cc2)c1N (stereo unspecified)	-12	78*	0	14	23	37*	56*	10	12
CC(=O)NS(=O)(=O)c1ccc(NC(=O)/C=C/c2cn(-c3ccccc3)nc2-c2ccccc2)cc1	-8	-4	-3	4	11	/	/	/	/
COC(=O)C(CC(C)C)N(Cc1ccc(Br)cc1)S(=O)(=O)CCl (stereo unspecified)	/	19	/	2	/	/	/	/	/
O=C(CSC1CCc2ccccc21)NNC(=O)Nc1ccc(Cl)cc1 (stereo unspecified)	/	0	/	7	/	/	/	/	/
CC(C)Nc1nnc(SCC(=O)Nc2ccc3c(c2)C(=O)c2ccccc2C3=O)s1	-17	68*	-2	22	31*	47*	59*	15*	16
CN(C)C(CNC(=O)c1ccc(NC(=O)c2cccs2)cc1)c1ccccc1 (stereo unspecified)	-25	-6	-12	24	20	/	/	/	/
C[C@@H](C(=O)O)[C@H]1C[C@]1(C)[C@H](NC(=O)OCc1ccccc1)c1ccccc1	7	75*	-1	-1	-12	6	3	2	-1
C=CC[C@@H](CC(=O)N(CCO)Cc1ccccc1)C(=O)N[C@H](COC(=O)[C@@H](CC=C)CC(=O)OC(C)(C)C)c1ccccc1	-2	45	-9	8	-2	/	/	/	/
CN(c1ccccc1)S(=O)(=O)c1cccc(C(=O)OCC(=O)NCc2ccccc2)c1	-5	25	-2	5	-1	/	/	/	/
CC(=O)c1c(C)[nH]c(C(=O)COC(=O)C2CC2)c1C	13	5	-1	0	-14	/	/	/	/
CCCNC(=O)C[C@@H]1CC[C@H]2NC[C@H](O)COC[C@@H]2O1	/	-13	/	7	/	/	/	/	/
C[C@@H](NS(=O)(=O)c1c(F)cccc1F)c1ccccc1	/	-21	/	1	/	/	/	/	/
O=C(CSc1nnc(Cc2cccs2)n1C1CCCCC1)N1CCCc2ccccc21	-11	64*	-1	24	0	36*	54*	10	11
Cc1cccc(COCC(CC(C)C)N2CCN(C(=O)c3ccc(C(C)(C)C)cc3)CCC2=O)c1 (stereo unspecified)	-13	71*	-6	10	25	32*	57*	7	17
C=CCCC1CN(Cc2ccc(OC)cc2)S(=O)(=O)c2c(F)cccc2O1 (stereo unspecified)	/	18	/	1	/	/	/	/	/
COc1ccc(NC(=O)CNC(=O)c2nn(-c3ccc(OC)c(Cl)c3)c(=O)c3ccccc23)c(OC)c1	-6	61*	-1	10	12	24*	49*	6	7
O=c1c(/C=N\NS(=O)(=O)c2ccccc2)coc2ccc(Cl)cc12	0	59*	-1	9	3	26*	49*	6	10
COc1ccc(OC)c(S(=O)(=O)NCC(c2ccco2)N2CCc3ccccc3C2)c1 (stereo unspecified)	11	-2	-2	15	-15	/	/	/	/
O=C1CC2c3cc(-c4cc5ccccc5o4)ccc3CCN2C(=O)CN1Cc1ccccc1 (stereo unspecified)	/	54*	/	5	/	27*	40	5	6
O=C(NCc1ccccc1)C1C(c2ccccc2)=Nc2ccccc2N1C(=O)c1cccnc1 (stereo unspecified)	/	-17	/	2	/	/	/	/	/
COc1ccc([C@H]2CC(=O)C=C(c3ccccc3Oc3ccccc3)C2)cc1	5	50*	-2	8	-8	11	17	1	2
CC(C)COc1cccc(-c2cc(C(=O)N/N=C/c3ccncc3)c3ccccc3n2)c1	6	61*	-2	3	-2	8	27	6	18
CO[C@@H]1[C@H](O)CC[C@]2(O)CN(c3ccc(F)cc3)[C@](C)([C@H](O)CC=C(C)C)[C@@H]12	/	-22	/	4	/	/	/	/	/
COc1ccc2c(c1)CC/C(=C\c1ccc(OC)c(Cn3cccn3)c1)C2=O	-6	60*	2	12	15	34*	51*	8	9
C=CCNc1nc(N(c2ccccc2)c2ccccc2)nc(-n2ccnc2)n1	0	95*	-5	37	-2	47*	84*	10	18
SMILES	M1 PAM	TAAR1 antagonist	CHRM1 agonist	TAAR1 agonist	CHRM1 antagonist	TAAR1 nonsel count	TAAR1 antag conf	Ga16 ag counter	TAAR1 ag count
COc1cccc(CN(C)C(=O)c2cc(-c3ccc(F)cc3)nc3ccccc23)c1	-9	/	-2	/	28	/	/	/	/
COC(=O)[C@]12C[C@H](CC(=O)N3CCN(C(=O)C4CC4)CC3)C(=O)N(Cc3ccccc3)C1=C[C@H](C(C)C)O[C@@H]2C1CC1	/	4	/	0	/	/	/	/	/
c1ccc(Nc2nc(-c3ccncc3)nc3ccccc23)cc1	-6	2	-5	-1	16	/	/	/	/
O=c1c(-c2ccccc2)nc2ccccc2n1C(c1ccccc1)c1nc2ccccc2[nH]1 (stereo unspecified)	/	-71	/	0	/	/	/	/	/
COc1c(F)c(F)c(C(=O)Nc2cccc(Cl)c2N2CCOCC2)c(F)c1F	-12	72*	-5	23	12	17	31	6	19
CC(C)(C)OC(=O)N1CCC2CCN(S(=O)(=O)c3ccccc3)CC21 (stereo unspecified)	/	-14	/	0	/	/	/	/	/
COc1ccc(OC)c(NS(=O)(=O)c2ccc3[nH]c(=O)[nH]c3c2)c1	2	-12	-3	2	-6	/	/	/	/
Cc1cc(NCCO)nc(-n2nc(C)cc2C)n1	-1	57*	-3	1	3	-3	-4	2	2
Cc1ccc(C(=O)Nc2cccc(C(=O)N/N=C/c3ccc(F)cc3)c2)cc1	-14	63*	0	11	11	37*	53*	10	11
CCNCC(=O)N1c2ccccc2CCc2ccc(NC(=O)OC(C)C)cc21	9	-15	-8	3	-18	/	/	/	/
